Test results from ChEMBL document CHEMBL4177582, “Modifications of flexible nonyl chain and nucleobase head group of (+)-erythro-9-(2's-hydroxy-3's-nonyl)adenine [(+)-EHNA] as adenosine deaminase inhibitors” (Bioorg Med Chem, 2017).

Columns and labels:
Adenosine deaminase = biological target: T1, Adenosine deaminase (Bos taurus, UniProt P56658); assay: Inhibition of bovine adenosine deaminase pre-incubated for 5 mins before adenosine addition
T1 sequence (P56658 whole entry): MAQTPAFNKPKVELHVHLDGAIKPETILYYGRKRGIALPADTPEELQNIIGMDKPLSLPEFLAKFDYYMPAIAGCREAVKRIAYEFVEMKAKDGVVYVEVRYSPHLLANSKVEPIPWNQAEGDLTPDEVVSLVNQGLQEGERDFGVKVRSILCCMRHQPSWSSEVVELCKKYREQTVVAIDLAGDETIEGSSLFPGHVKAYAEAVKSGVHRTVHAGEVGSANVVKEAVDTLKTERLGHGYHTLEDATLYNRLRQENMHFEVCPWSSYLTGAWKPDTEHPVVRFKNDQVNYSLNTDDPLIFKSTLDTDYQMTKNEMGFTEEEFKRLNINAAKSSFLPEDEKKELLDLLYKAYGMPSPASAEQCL

[1] = Half life in rat liver microsomes pre-incubated at 37 degC for 5 mins before NADPH addition and measured after 30 mins by LC/MS/MS method; assay type: ADME, microsome
[2] = Drug metabolism in rat liver microsomes assessed as metabolic turnover rate per 0.125 mg/ml protein pre-incubated at 37 degC for 5 mins before NADPH addition and measured after 30 mins by LC/MS/MS method; assay type: ADME, microsome; conditions: 0.5 h
[3] = Drug metabolism in mouse liver microsomes assessed as drug recovery pre-incubated at 37 degC for 5 mins measured after 30 mins in absence of NADPH by LC/MS/MS method; assay type: ADME, microsome; conditions: read-out: Drug recovery
[4] = Drug metabolism in human liver microsomes assessed as metabolic turnover rate per 0.125 mg/ml protein pre-incubated at 37 degC for 5 mins before NADPH addition and measured after 30 mins by LC/MS/MS method; assay type: ADME, microsome; conditions: 0.5 h
[5] = Drug metabolism in human liver microsomes assessed as drug recovery pre-incubated at 37 degC for 5 mins measured after 30 mins in absence of NADPH by LC/MS/MS method; assay type: ADME, microsome; conditions: read-out: Drug recovery
[6] = Drug metabolism in rat liver microsomes assessed as drug recovery pre-incubated at 37 degC for 5 mins before NADPH addition and measured after 30 mins by LC/MS/MS method; assay type: ADME, microsome; conditions: read-out: Drug recovery
[7] = Drug metabolism in mouse liver microsomes assessed as drug recovery pre-incubated at 37 degC for 5 mins before NADPH addition and measured after 30 mins by LC/MS/MS method; assay type: ADME, microsome; conditions: read-out: Drug recovery
[8] = Drug metabolism in rat liver microsomes assessed as drug recovery pre-incubated at 37 degC for 5 mins measured after 30 mins in absence of NADPH by LC/MS/MS method; assay type: ADME, microsome; conditions: read-out: Drug recovery
[9] = Half life in human liver microsomes pre-incubated at 37 degC for 5 mins before NADPH addition and measured after 30 mins by LC/MS/MS method; assay type: ADME, microsome
[10] = Half life in mouse liver microsomes pre-incubated at 37 degC for 5 mins before NADPH addition and measured after 30 mins by LC/MS/MS method; assay type: ADME, microsome
[11] = Drug metabolism in human liver microsomes assessed as drug recovery pre-incubated at 37 degC for 5 mins before NADPH addition and measured after 30 mins by LC/MS/MS method; assay type: ADME, microsome; conditions: read-out: Drug recovery
[12] = Drug metabolism in mouse liver microsomes assessed as metabolic turnover rate per 0.125 mg/ml protein pre-incubated at 37 degC for 5 mins before NADPH addition and measured after 30 mins by LC/MS/MS method; assay type: ADME, microsome; conditions: 0.5 h
[13] = Volume of distribution at steady state in Wistar rat at 3 mg/kg, iv after 0.25 to 24 hrs by LC/MS/MS method; assay type: ADME, organism-based; conditions: in vivo, read-out: Vdss
In short: (§1)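 Male Wistar rats were given a single intravenous dose. The vehicle was NMP 10%, PEG-300 15%, and 0.1M ammonium acetate buffer q.s. (pH 3). Plasma concentration–time profiles were used to derive AUC0-t, Vss, clearance (mL/min/kg) and t1/2.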

[14] = Half life in Wistar rat at 3 mg/kg, iv after 0.25 to 24 hrs by LC/MS/MS method; assay type: ADME, organism-based; conditions: in vivo; in short: as §1
[15] = Clearance in Wistar rat at 3 mg/kg, iv after 0.25 to 24 hrs by LC/MS/MS method; assay type: ADME, organism-based; conditions: in vivo; in short: as §1
[16] = AUC (0 to t) in Wistar rat at 3 mg/kg, iv after 0.25 to 24 hrs by LC/MS/MS method; assay type: ADME, organism-based; design: time upper 24 hr, dose 3 mg/kg, time lower 0.25 hr, route intravenous; conditions: in vivo; in short: as §1

Ki (Adenosine deaminase; read-out: Ki)	half-life [1]	Drug metabolism [2]	remaining at 0.5 h [3]	Drug metabolism [4]	remaining at 0.5 h [5]	remaining at 0.5 h [6]	remaining at 0.5 h [7]	remaining at 0.5 h [8]	half-life [9]	half-life [10]	remaining at 0.5 h [11]	Drug metabolism [12]	Compound	further results
0.6 nM													C[C@H](O)[C@@H](CCc1cccc(Br)c1)n1cnc2c(N)ncnc21	
2.2 nM													C[C@H](O)[C@@H](CCc1cccc(C(=O)N2CCCC2)c1)n1cnc2c(N)ncnc21	
2.3 nM	> 30 min	0.12 nmol/min/mg	100%	0.06 nmol/min/mg	91%	64%	58%	100%	> 30 min	> 30 min	82%	0.15 nmol/min/mg	C[C@H](O)[C@@H](CCc1cccc(-c2ccccn2)c1)n1cnc2c(N)ncnc21	
1.8 nM													C[C@H](O)[C@@H](CCc1cccc(C(=O)NC2CCCC2)c1)n1cnc2c(N)ncnc21	
53 nM													C[C@H](O)[C@@H](CCc1cccc(C(=O)O)c1)n1cnc2c(N)ncnc21	
													C[C@H](O)[C@@H](CCc1ccc(C(F)(F)F)cc1)n1ccc2c(N)ncnc21	Ki (Adenosine deaminase): Not Active
66 nM													Cc1ccccc1SC[C@H]([C@H](C)O)n1cnc2c(N)ncnc21	
1.9 nM	13 min	0.44 nmol/min/mg	92%	0.11 nmol/min/mg	83%	19%	77%	94%	> 30 min	> 30 min	65%	0.07 nmol/min/mg	C[C@H](O)[C@@H](CCC1CCCCC1)n1cnc2c(N)ncnc21	
49 nM													Cc1cccc(SC[C@H]([C@H](C)O)n2cnc3c(N)ncnc32)c1	
1.6 nM													C[C@H](O)[C@@H](CCc1cccc(F)c1)n1cnc2c(N)ncnc21	
54 nM	> 30 min	0.04 nmol/min/mg	94%	< 0.04 nmol/min/mg	85%	86%	100%	97%	> 30 min	> 30 min	94%	< 0.04 nmol/min/mg	CCCCSC[C@H]([C@H](C)O)n1cnc2c(N)ncnc21	
69 nM													CC(C)(O)[C@@H](CCc1ccc(C(F)(F)F)cc1)n1cnc2c(N)ncnc21	
1.9 nM	> 30 min	< 0.04 nmol/min/mg	94%	0.09 nmol/min/mg	94%	90%	57%	85%	> 30 min	> 30 min	71%	0.16 nmol/min/mg	C[C@H](O)[C@@H](CCc1cccc(-c2cnccn2)c1)n1cnc2c(N)ncnc21	
2.6 nM	> 30 min	0.09 nmol/min/mg	92%	0.05 nmol/min/mg	100%	76%	65%	91%	> 30 min	> 30 min	84%	0.1 nmol/min/mg	C[C@H](O)[C@@H](CCc1cccc(-c2nccs2)c1)n1cnc2c(N)ncnc21	
1.1 nM	> 30 min	0.04 nmol/min/mg	89%	0.06 nmol/min/mg	95%	86%	74%	91%	> 30 min	> 30 min	80%	0.08 nmol/min/mg	C[C@H](O)[C@@H](CCc1cccc(C(F)(F)F)c1)n1cnc2c(N)ncnc21	Vd [13]: 1.88 L/kg; half-life [14]: < 30 min; clearance [15]: 85 mL/min/kg; AUC(0-t) [16]: 1.61 µM·h
													C[C@H](O)[C@@H](CCc1cccc(C(F)(F)F)c1)n1ccc2c(N)ncnc21	Ki (Adenosine deaminase): Not Active
													C[C@H](O)[C@@H](CCc1ccc(C(F)(F)F)cc1)n1ncc2c(N)ncnc21	Ki (Adenosine deaminase): Not Active
135 nM													C[C@H](O)[C@@H](CSc1ccccc1)n1cnc2c(N)ncnc21	
2.1 nM	> 30 min	0.15 nmol/min/mg	90%	0.07 nmol/min/mg	95%	58%	64%	95%	> 30 min	> 30 min	76%	0.11 nmol/min/mg	CCc1ccc(CC[C@H]([C@H](C)O)n2cnc3c(N)ncnc32)s1	
2.9 nM													C[C@H](O)[C@@H](CCc1cccc(C(N)=O)c1)n1cnc2c(N)ncnc21	
													CC(=O)[C@@H](CCc1ccc(C(F)(F)F)cc1)n1cnc2c(N)ncnc21	Ki (Adenosine deaminase): Not Active
2.2 nM	> 30 min	< 0.04 nmol/min/mg	100%	0.1 nmol/min/mg	65%	96%	88%	99%	> 30 min	> 30 min	68%	0.04 nmol/min/mg	COC(=O)c1cccc(CC[C@H]([C@H](C)O)n2cnc3c(N)ncnc32)c1	
5.2 nM	> 30 min	< 0.04 nmol/min/mg	94%	< 0.04 nmol/min/mg	95%	93%	85%	93%	> 30 min	> 30 min	99%	0.04 nmol/min/mg	C[C@H](O)[C@@H](CCc1ccc(C(F)(F)F)cc1)n1cnc2c(N)ncnc21	Vd [13]: 7.01 L/kg; half-life [14]: 133 min; clearance [15]: 59 mL/min/kg; AUC(0-t) [16]: 2.21 µM·h
6.2 nM													C[C@H](O)[C@@H](CCc1ccccc1C(F)(F)F)n1cnc2c(N)ncnc21	
29 nM													C[C@H](O)[C@@H](CCc1ccc(C(F)(F)F)cc1)n1cnc(C(N)=O)c1	
													C[C@H](O)[C@@H](CCc1cccc(C(F)(F)F)c1)n1ncc2c(N)ncnc21	Ki (Adenosine deaminase): Not Active
1.8 nM													C[C@H](O)[C@@H](CCc1cccc(C(=O)N(C)C)c1)n1cnc2c(N)ncnc21	
2.7 nM	> 30 min	< 0.04 nmol/min/mg	96%	< 0.04 nmol/min/mg	92%	91%	100%	100%	> 30 min	> 30 min	90%	< 0.04 nmol/min/mg	CNC(=O)c1cccc(CC[C@H]([C@H](C)O)n2cnc3c(N)ncnc32)c1	
4.6 nM													C[C@H](O)[C@@H](CCc1cccc(CO)c1)n1cnc2c(N)ncnc21	
25 nM	> 100 min	0.05 nmol/min/mg	100%	0.05 nmol/min/mg	89%	83%	43%	100%	> 100 min	25 min	83%	0.22 nmol/min/mg	C[C@H](O)[C@@H](CSc1cccc(C(F)(F)F)c1)n1cnc2c(N)ncnc21	
